Experimental data: ChEMBL document CHEMBL4368869, “'Second-generation' 1,2,3-triazole-based inhibitors of Porphyromonas gingivalis adherence to oral streptococci and biofilm formation” (Medchemcomm, 2019); call rule not given here

Key:
Porphyromonas gingivalis = assay: Antibiofilm activity against Porphyromonas gingivalis ATCC 33277 assessed as inhibition of Porphyromonas gingivalis ATCC 33277 adherence to Streptococcus gordonii after 22 hrs by laser scanning confocal microscopic analysis; assay type: functional, organism-based
How it was run: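 S. gordonii DL-1, labelled with hexidium iodide and adjusted to OD600 0.8 in PBS, is grown 24 h at 37 °C with shaking under anaerobic conditions on coverslips. Carboxyfluorescein-labelled P. gingivalis (OD600 0.4) is pre-incubated 30 min with compound (final 0–60 μM, 0.1% DMSO) and added, then incubated anaerobically 22 h. After PFA fixation, confocal imaging reads the green/red fluorescence ratio. IC50 is the concentration halving that ratio. Triplicates, three independent experiments.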

TIGK [1] = assay: Cytotoxicity against human TIGK cells assessed as reduction in ATP levels after 18 hrs by CellTiterGlo reagent-based assay; assay type: cell-based
How it was run: (§1)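 TIGK cells are seeded at 4000/well and grown 24 h, then exposed 18 h to compound. They are washed three times with PBS and treated with CellTiterGlo substrate, 2 min with shaking plus 10 min static. Total ATP is read by luminescence. Reduction is judged against cells in medium with 0.1% DMSO, p<0.05.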

TIGK [2] = assay: Cytotoxicity against human TIGK cells assessed as reduction in ATP levels at 60 uM after 18 hrs by CellTiterGlo reagent-based assay; assay type: cell-based; how it was run: as §1
TIGK [3] = assay: Cytotoxicity against human TIGK cells assessed as increase in LDH release at 5 to 60 uM after 18 hrs by LDH release assay; assay type: cell-based
How it was run: (§2)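 Immortalized gingival keratinocytes (TIGK) are seeded at 4000 cells/well, grown 24 h, then exposed 18 h to compound in fresh medium. Supernatant is mixed with LDH substrate for 30 min at room temperature, stopped, and read at OD 490 nm. Kit lysis buffer for 1 h serves as the positive control; medium alone is the negative control. Triplicate samples.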

TIGK [4] = assay: Cytotoxicity against human TIGK cells assessed as reduction in ATP levels at 5 to 20 uM after 18 hrs by CellTiterGlo reagent-based assay; assay type: cell-based; how it was run: as §1
TIGK [5] = assay: Cytotoxicity against human TIGK cells assessed as increase in LDH release at 5 to 20 uM after 18 hrs by LDH release assay; assay type: cell-based; how it was run: as §2
TIGK [6] = assay: Cytotoxicity against human TIGK cells assessed as reduction in ATP levels at 5 to 40 uM after 18 hrs by CellTiterGlo reagent-based assay; assay type: cell-based; how it was run: as §1
TIGK [7] = assay: Cytotoxicity against human TIGK cells assessed as increase in LDH release at 5 to 40 uM after 18 hrs by LDH release assay; assay type: cell-based; how it was run: as §2
TIGK [8] = assay: Cytotoxicity against human TIGK cells assessed as reduction in ATP levels at 5 to 60 uM after 18 hrs by CellTiterGlo reagent-based assay; assay type: cell-based; how it was run: as §1

IC50 (Porphyromonas gingivalis) | SMILES | other results
Not Active | Fc1ccccc1Nc1nc(Nc2ccccc2F)nc(-c2cn(-c3ccc(-c4nc(-c5ccc(Cl)cc5)c(-c5ccc(Cl)cc5)o4)cc3)nn2)n1 | –
Not Active | CCN(CC)c1nc(-c2cn(-c3cccc(-c4nc(-c5ccc(F)cc5)c(-c5ccc(F)cc5)o4)c3)nn2)nc(N(CC)CC)n1 | –
Not Active | [O-][S+](Cc1nc(-c2ccccc2)c(-c2ccccc2)o1)c1ccc(-n2cc(-c3ccc(Oc4ccccc4)cc3)nn2)cc1 (stereo unspecified) | –
Not Active | Fc1ccccc1Nc1nc(Nc2ccccc2F)nc(-c2cn(-c3cccc(-c4nc(-c5ccco5)c(-c5ccco5)o4)c3)nn2)n1 | –
Not Active | COc1ccc2cc(-c3cn(-c4ccc([S+]([O-])Cc5nc(-c6ccccc6)c(-c6ccccc6)o5)cc4)nn3)ccc2c1 (stereo unspecified) | –
Not Active | CCN(CC)c1nc(-c2cn(-c3cccc(-c4nc(-c5ccco5)c(-c5ccco5)o4)c3)nn2)nc(N(CC)CC)n1 | –
Not Active | COc1ccc(-c2nc(-c3cccc(-n4cc(-c5nc(Nc6ccc(F)cc6)nc(Nc6ccc(F)cc6)n5)nn4)c3)oc2-c2ccc(OC)cc2)cc1 | –
Not Active | Fc1ccccc1Nc1nc(Nc2ccccc2F)nc(-c2cn(-c3ccc(-c4nc(-c5ccco5)c(-c5ccco5)o4)cc3)nn2)n1 | –
Not Active | COc1ccc2cc(-c3cn(-c4ccc(S(=O)(=O)Cc5nc(-c6ccccc6)c(-c6ccccc6)o5)cc4)nn3)ccc2c1 | –
Not Active | Fc1ccc(Nc2nc(Nc3ccc(F)cc3)nc(-c3cn(-c4ccccc4-c4nc(-c5ccccc5)c(-c5ccccc5)o4)nn3)n2)cc1 | –
Not Active | Fc1ccc(Nc2nc(Nc3ccc(F)cc3)nc(-c3cn(-c4ccc(-c5nc(-c6ccccc6)c(-c6ccccc6)o5)cc4)nn3)n2)cc1 | –
Not Active | O=S(=O)(Cc1nc(-c2ccccc2)c(-c2ccccc2)o1)c1ccc(-n2cc(-c3ccccc3C(F)(F)F)nn2)cc1 | –
Not Active | [O-][S+](Cc1nc(-c2ccccc2)c(-c2ccccc2)o1)c1ccc(-n2cc(-c3ccccc3C(F)(F)F)nn2)cc1 (stereo unspecified) | –
Not Active | Fc1ccc(Nc2nc(Nc3ccc(F)cc3)nc(-c3cn(-c4cccc(-c5nc(-c6ccc(F)cc6)c(-c6ccc(F)cc6)o5)c4)nn3)n2)cc1 | –
Not Active | CCCCCc1ccc(-c2cn(-c3ccc([S+]([O-])Cc4nc(-c5ccccc5)c(-c5ccccc5)o4)cc3)nn2)cc1 (stereo unspecified) | –
Not Active | [O-][S+](Cc1nc(-c2ccccc2)c(-c2ccccc2)o1)c1ccc(-n2cc(-c3cccnc3)nn2)cc1 (stereo unspecified) | –

Further lines, the compound ahead of its results:

SMILES | IC50 (Porphyromonas gingivalis) | other results
CCN(CC)c1nc(-c2cn(-c3cccc(-c4nc(-c5ccc(OC)cc5)c(-c5ccc(OC)cc5)o4)c3)nn2)nc(N(CC)CC)n1 | Not Active | –
[O-][S+](Cc1nc(-c2ccccc2)c(-c2ccccc2)o1)c1ccc(-n2cc(-c3ccc(F)cc3)nn2)cc1 (stereo unspecified) | Not Active | –
COc1ccc(-c2nc(-c3ccccc3-n3cc(-c4nc(Nc5ccc(F)cc5)nc(Nc5ccc(F)cc5)n4)nn3)oc2-c2ccc(OC)cc2)cc1 | Not Active | –
CCN(CC)c1nc(-c2cn(-c3ccc(-c4nc(-c5ccccc5)c(-c5ccccc5)o4)cc3)nn2)nc(N(CC)CC)n1 | Not Active | –
Fc1ccc(Nc2nc(Nc3ccc(F)cc3)nc(-c3cn(-c4cccc(-c5nc(-c6ccccc6)c(-c6ccccc6)o5)c4)nn3)n2)cc1 | – | Activity (TIGK [1]): Dose-dependent effect; Activity (TIGK [2]): Toxic; Activity (TIGK [3]): Non-Toxic
[O-][S+](Cc1nc(-c2ccccc2)c(-c2ccccc2)o1)c1ccc(-n2cc(-c3cc(C(F)(F)F)cc(C(F)(F)F)c3)nn2)cc1 (stereo unspecified) | Not Active | –
CCN(CC)c1nc(-c2cn(-c3ccc(-c4nc(-c5ccco5)c(-c5ccco5)o4)cc3)nn2)nc(N(CC)CC)n1 | Not Active | –
COc1ccccc1-c1cn(-c2ccc([S+]([O-])Cc3nc(-c4ccccc4)c(-c4ccccc4)o3)cc2)nn1 (stereo unspecified) | Not Active | –
Fc1ccc(Nc2nc(Nc3ccc(F)cc3)nc(-c3cn(-c4ccc(-c5nc(-c6ccc(F)cc6)c(-c6ccc(F)cc6)o5)cc4)nn3)n2)cc1 | – | Activity (TIGK [4]): Non-Toxic; Activity (TIGK [5]): Non-Toxic
COc1ccc(-c2nc(-c3cccc(-n4cc(-c5nc(Nc6ccccc6F)nc(Nc6ccccc6F)n5)nn4)c3)oc2-c2ccc(OC)cc2)cc1 | Not Active | –
CCN(CC)c1nc(-c2cn(-c3ccc(-c4nc(-c5ccc(Cl)cc5)c(-c5ccc(Cl)cc5)o4)cc3)nn2)nc(N(CC)CC)n1 | – | Activity (TIGK [6]): Non-Toxic; Activity (TIGK [7]): Non-Toxic
O=S(=O)(Cc1nc(-c2ccccc2)c(-c2ccccc2)o1)c1ccc(-n2cc(-c3cccnc3)nn2)cc1 | Not Active | –
Fc1ccccc1Nc1nc(Nc2ccccc2F)nc(-c2cn(-c3ccc(-c4nc(-c5ccccc5)c(-c5ccccc5)o4)cc3)nn2)n1 | Not Active | –
COc1ccc(-c2nc(-c3ccc(-n4cc(-c5nc(Nc6ccc(F)cc6)nc(Nc6ccc(F)cc6)n5)nn4)cc3)oc2-c2ccc(OC)cc2)cc1 | Not Active | –
Fc1ccc(Nc2nc(Nc3ccc(F)cc3)nc(-c3cn(-c4ccccc4-c4nc(-c5ccco5)c(-c5ccco5)o4)nn3)n2)cc1 | – | Activity (TIGK [8]): Non-Toxic; Activity (TIGK [3]): Non-Toxic
